The results in this text go back to PubChem BioAssay AID463073 (The Scripps Research Institute Molecular Screening Center, 2010).

The structures appear in SMILES notation. Screen size: about 2,000 compounds; about 10 (0.5%) were called active. The sample as a whole holds a higher share of actives than the screen did. Unmarked numbers belong to inactive results.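 The calls were made as follows: active = inhibition above 30%; inactive = the rest.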

In the test the target is Protein-arginine deiminase type-4 (Homo sapiens) (UniProt Q9UM07). As to the kind of experiment: human PAD4 inhibitors, primary screen, biochemical, fluorescence polarization (AID 463073).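 Also: 0% = PAD4 with DMSO and 100% = wells lacking PAD4.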 The following applies: recombinant PAD4, RFA probe fluorescence polarization; at 5 µM; hits give high values. A digest of the protocol: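 System: recombinant PAD4. Amount: PAD4 at 2 µM in dispensed buffer, before additions. Doses: single 5 µM final compound concentration. Timing: 30 min 25 °C preincubation, 5 h 37 °C labeling. Benchmarks: wells lacking PAD4 as full-inhibition control. Repeats: single well per compound. Measured by: FP, ex 525 nm, em 598 nm.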
Protein-arginine deiminase type-4 (Homo sapiens), sequence (Q9UM07 whole entry, looked up): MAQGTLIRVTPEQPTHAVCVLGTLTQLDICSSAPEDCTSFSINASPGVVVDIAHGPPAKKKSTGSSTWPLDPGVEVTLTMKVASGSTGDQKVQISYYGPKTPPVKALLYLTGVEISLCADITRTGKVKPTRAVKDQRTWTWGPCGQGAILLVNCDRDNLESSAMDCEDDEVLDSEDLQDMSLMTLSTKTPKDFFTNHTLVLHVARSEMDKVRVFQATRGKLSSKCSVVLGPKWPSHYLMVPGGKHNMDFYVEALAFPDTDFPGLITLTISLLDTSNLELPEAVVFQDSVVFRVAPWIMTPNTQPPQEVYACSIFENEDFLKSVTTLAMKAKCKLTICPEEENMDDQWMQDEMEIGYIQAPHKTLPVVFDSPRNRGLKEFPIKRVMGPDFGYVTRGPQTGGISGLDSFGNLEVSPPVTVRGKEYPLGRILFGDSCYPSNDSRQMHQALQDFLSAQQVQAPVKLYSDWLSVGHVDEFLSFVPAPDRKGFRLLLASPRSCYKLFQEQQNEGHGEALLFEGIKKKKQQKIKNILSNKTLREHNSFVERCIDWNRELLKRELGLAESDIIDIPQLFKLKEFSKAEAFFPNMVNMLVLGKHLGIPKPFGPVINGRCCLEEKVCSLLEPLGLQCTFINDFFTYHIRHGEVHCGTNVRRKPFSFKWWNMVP
In general terms: Fluorescence polarisation rises when a labelled molecule tumbles more slowly, as on binding a larger partner.
`CC(C)[C@@]1(NC(=O)[C@@H]2C[C@@H]3c4cccc5[nH]cc(c45)C[C@H]3N(C)C2)O[C@@]2(O)[C@@H]3CCCN3C(=O)[C@H](Cc3ccccc3)N2C1=O`: the inhibition (commonly the relative decrease from the control value, in per cent) is 4.69%. With `O=C1C(=O)c2ccccc2-c2ccccc21`, the inhibition was 94.3% (active). The value for `O=Cc1cn(Cc2ccc(F)cc2)c2ccccc12` was 0.18%. As for `CC1CCC[C@H](O)CCCCCc2cc(O)cc(O)c2C(=O)O1` (stereo not given in full), the inhibition was 2.98%. With `O=C1C=Cc2ccccc2C1=O`, the inhibition is 6.7%. Next, `C[C@H]1CCCC(=O)CCC/C=C/c2cc(O)cc(O)c2C(=O)O1`: 0.58%; `COc1ccc(Cc2nccc3cc(OC)c(OC)cc23)cc1OC`: 74.4% (active); `C[C@]12CCC(=O)C=C1CC[C@@H]1[C@@H]2C(=O)C[C@]2(C)C(=O)CC[C@@H]12`: 3.91%. With `CN1C2CCC1CC(OC(=O)CCN1CCCC1)C2` (stereo not given), the inhibition is 0.67%. Take `C[C@H]1CC[C@@]2(C)[C@@H](CC[C@@H]3[C@@H]2CC[C@]2(C)[C@@H](O)CC[C@@H]32)C1`: the inhibition is 5.74%.
